NR2E3 ag-1 – activates human NR2E3 receptor. AID 602229. inhibition of corepressor binding, % at 3.98 µM. CHO-S Gal4-NCOR/VP16-NR2E3 two-hybrid, luciferase. 360,000 compounds, 0.35% hits;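 active = inhibition above the mean of all tested compounds plus 3 SD, cut at about 70% in these data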;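 also: 0% = DMSO with NR2E3 transfected cells and 100% = cells lacking NR2E3 construct; higher means lower luciferase signal from less NR2E3 corepressor binding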
Target sequence (Q9Y5X4 whole entry, looked up, the tested form may be a part): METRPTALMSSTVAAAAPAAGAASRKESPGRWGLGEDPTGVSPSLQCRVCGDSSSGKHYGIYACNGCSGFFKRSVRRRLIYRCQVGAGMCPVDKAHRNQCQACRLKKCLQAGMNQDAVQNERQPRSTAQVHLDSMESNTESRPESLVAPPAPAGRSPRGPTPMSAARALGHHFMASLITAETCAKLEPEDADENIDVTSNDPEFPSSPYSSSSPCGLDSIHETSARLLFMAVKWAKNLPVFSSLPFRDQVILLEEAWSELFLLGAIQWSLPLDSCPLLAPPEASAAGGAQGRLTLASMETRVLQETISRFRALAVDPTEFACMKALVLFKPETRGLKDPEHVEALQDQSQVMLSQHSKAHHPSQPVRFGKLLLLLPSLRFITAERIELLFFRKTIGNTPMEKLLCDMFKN
Jurkat NFkB inh – lowers PMA/ionomycin-induced NF-kB signal in Jurkat cells; inhibition, % at 4 µM; PMA/ionomycin-induced NF-kB luciferase reporter, luminescence; AID 435003; 330,000 compounds, 0.53% hits; in the data active = inhibition above about 50%
NR2E3 ag-2 – activates human photoreceptor nuclear receptor NR2E3 | Q9Y5X4 | GST-NR2E3/biotin-RetCOR TR-FRET, 1536-well | inhibition of corepressor binding, % at 4.78 µM | 320,000 compounds, 0.12% hits | AID 2300;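 active = percent inhibition above the cutoff of mean plus 3 SD of all tested compounds, set per screening campaign, cut at about 20% in these data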;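 also: 0% = DMSO wells and 100% = biotin wells as full block of FRET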
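system = GST-tagged NR2E3 plus biotinylated RetCOR corepressor | input = 1.35 nM GST-NR2E3 | also added = 7 nM biotin-RetCOR | schedule = 5 h incubation at 4 °C | measured by = TR-FRET with europium anti-GST and streptavidin-D2, 340 nm excitation | read-out = percent loss of FRET ratio relative to control wells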
697 NFkB inh – lowers PMA/ionomycin-induced NF-kB signal in 697 B cells; 697 B-cell NF-kB luciferase reporter, 16 h; inhibition, % at 4 µM; 330,000 compounds, 0.33% hits; AID 435022; in the data active = inhibition above about 35%
aDG glyco act – alpha-DG glycosylation activation; AID 624168; 360,000 compounds, 0.22% hits; Pro5-aDG cells, alpha-DG glycosylation AlphaScreen (IIH6); 0% Pro5, 100% B10-LARGE cell signal; activation, % at 10 µM;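 active = activation of at least 8% versus controls, or a plate z-score of at least 8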;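 also: Pro5 are CHO cells carrying HIG-tagged alpha-DG that lacks glycosylation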
MPTP inh – inhibitors of mitochondrial permeability transition pore; isolated mouse mitochondria, Ca2+ swelling absorbance, 30 min; inhibition, % at 10 µM; 360,000 compounds, 1.4% hits; AID 602449;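 active = inhibition of 50% or more, scaled per plate between neutral and stimulator controls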;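 also: 0% = DMSO wells given calcium and 100% = 1 mM EGTA wells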
Jurkat NFkB conf – lowers PMA/ionomycin-induced NF-kB signal in Jurkat cells. 2,700 compounds, 27% hits. Jurkat NF-kB luciferase, 16 h. inhibition, % at 4 µM. shares compounds with Jurkat NFkB inh;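 active = inhibition reaching about 45% at 4 µM in either replicate, limit read from the data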;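 also: plate controls were PMA/ionomycin stimulated DMSO wells for no effect and unstimulated DMSO wells for full effect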
* hit, by the source's call; x = not tested or not shown. Shown are actives, neighbours in structure and some others; about 2.4% of the full set was active somewhere.

SMILES	NR2E3 ag-1	Jurkat NFkB inh	NR2E3 ag-2	697 NFkB inh	aDG glyco act	MPTP inh	Jurkat NFkB conf
CCCc1cc(C(=O)N/N=C/c2ccc(CC)s2)c2ccccc2n1	-85	56*	0	-30	0	0	48
O=C(OCC(O)COc1ccccc1)c1ccc([N+](=O)[O-])cc1 (stereo not given)	-38	-1	-2	2	0	1	x
CCOc1ccc2c(c1)OC(c1ccc(OC)cc1)(C(F)(F)F)NC2=O (stereo not given)	-37	57*	1	-12	0	1	40
Cc1cccc(-n2ncc3c(NC4CCCCC4)ncnc32)c1	-140	-156	3	-235	0	0	-148
O=c1cc(CN2CCN(C/C=C/c3ccccc3)CC2)c2cc(O)c(-c3ccccc3)cc2o1	-7	-8	0	-16	0	4	x
CCOC(=O)Cn1c2c(c(=N)c3ccccc31)CCC2	-33	-1	3	-6	0	-4	x
CN(CCC#N)c1ccc(/C=C(\C#N)c2ccccn2)cc1	-116	-29	2	-18	1	1	x
Cc1nn(-c2nc3ccccc3s2)c(N)c1-c1ccccc1	-179	-165	3	-232	0	3	-118
O=C(Nc1cccc(C(F)(F)F)c1)c1cccc2c(-c3cccnc3)coc12	-59	x	x	x	0	2	x
CN1CCc2c(n(CC(O)CNCc3ccccc3)c3ccccc23)C1=O (stereo not given)	-15	-1	2	-2	1	-1	x
O=C1CC(c2cc(F)ccc2F)c2cc3c(cc2N1)CCC3 (stereo not given)	-43	71*	-1	-77	0	3	52*
Cc1nc2ccccn2c1CN(C)C(=O)C1CCC(=O)N(Cc2cccc(F)c2)C1 (stereo not given)	15	3	-1	-4	0	-3	x
CCOc1cc(-c2cc(-c3ccc(C)cc3)nc(N)c2C#N)ccc1O	-67	51*	2	-39	0	7	14
C=C(C)CNC(=S)N/N=C(\C)c1ccc(Cl)s1	-10	-22	1	-26	0	1	x
Cc1ccc(S(=O)(=O)Nc2cccnc2)cc1	-14	-25	4	-5	0	1	x
Cn1nnc2cc(C(=O)Nc3ccc4ccccc4c3)ccc21	-112	-163	2	-166	0	1	-67
CCOc1ccc(NC(=O)CCCOc2cc(=O)n(C)c3ccccc23)cc1	-4	-3	2	32	0	0	x
Cc1ccc(S(=O)(=O)Nc2ccc(-c3nc4ccc(C)cc4s3)cc2)cc1	-21	1	-5	-17	0	-4	x
CC(=O)Nc1ccc(NC(=O)Nc2ccc3c(c2)N(C)C(=O)CS3)cc1	-15	6	0	7	0	8	x
COc1cc2c(c(OC)c1OC)-c1ccc(N(C)CC(OC)OC)c(=O)cc1[C@@H](NC(C)=O)CC2	-8	47	-2	-197	0	-1	x
CCCCCCCCN1[C@@H](CC(=O)OC)c2cc(F)ccc2S1(=O)=O	6	3	3	-11	0	0	x
O=C(/C=C/c1ccccn1)c1cc(Cl)cc(Cl)c1O	12	67*	-1	-11	0	1	29
COc1ccc(C(=O)c2ccc(OC)c(OC)c2)cc1OC	-2	-10	-1	-31	0	0	x
C/C(=N\Nc1ccc2nncn2n1)c1ccccn1	-23	55*	-2	-22	1	-3	32
CC1=C(C)C(C)=C(C#N)C(=C(C#N)C#N)N1	-8	1	-2	3	0	2	x
SMILES	NR2E3 ag-1	Jurkat NFkB inh	NR2E3 ag-2	697 NFkB inh	aDG glyco act	MPTP inh	Jurkat NFkB conf
COc1ccc(C2c3ccc4ccccc4c3Oc3ncn(CCCN(C)C)c(=N)c32)cc1 (stereo not given)	10	52*	-1	9	0	-4	22
COc1cc(C2C=C(C34CC5CC(CC(C5)C3)C4)NC(=S)N2)cc(OC)c1OC (stereo not given)	-3	5	0	11	1	-4	x
COc1cc(C2c3cc4c(cc3C(OC3OC5COC(c6cccs6)OC5C(O)C3O)C3COC(=O)C23)OCO4)cc(OC)c1O (stereo not given)	12	80*	2	-35	0	1	94*
Cc1cccc(C)c1N1C(=O)c2ccccc2NC(=O)C1C(=O)Nc1ccc2c(c1)OCCO2 (stereo not given)	x	x	x	x	0	0	x
O=C(Nc1ncn[nH]1)c1ccc(Cl)c(Cl)c1	-22	11	x	14	0	-2	x
CCCCCn1c2c(c(=N)c3ccccc31)CCC2	-8	74*	0	35	0	9	47*
Cc1ccc(C(=O)N2CCn3c(C)ccc3C2C)cc1 (stereo not given)	-37	2	4	11	1	-1	x
COc1ccc(OC)c(-c2csc(NC(=O)Cc3ccc(F)cc3)n2)c1	-5	6	6	-3	0	2	x
CCCN1C(=O)COc2ccc(-c3n[nH]c(=O)c4ccccc34)cc21	-64	-6	-1	-8	0	-1	x
CC(C)(CSc1ccccn1)NS(=O)(=O)c1ccccc1	16	5	2	1	0	1	x
CC(C)Nc1ccc(C(CC(N)=O)NC(=O)Cc2ccc(Br)cc2)cc1[N+](=O)[O-] (stereo not given)	12	84*	5	-40	0	-2	58*
Cc1ccnc(NC(=S)NC(=O)c2cccs2)c1	-92	-201	1	-181	0	0	-83
O=C(N=Nc1c(O)[nH]c2ccc(Br)cc12)c1ccccc1-n1cccc1	-12	71*	1	13	-1	-1	39
C(=C\c1ccccc1)/CSc1nnc(-c2ccccc2)n1Cc1ccco1	3	60*	1	-41	0	0	23
CCOC(=O)/C=C/S(=O)(=O)c1ccc(NC(C)=O)cc1	33	53*	0	20	-1	0	38
CC(C)CCc1noc(CN2CCC(C(=O)N3CCOCC3)CC2)n1	-22	4	-1	9	0	0	x
FC(F)(F)COc1ccc(-n2ccnc2)nn1	-10	-5	4	2	0	2	x
CC(=O)N1CCc2cc(S(=O)(=O)N3c4ccccc4CC3C)ccc21 (stereo not given)	-9	53*	3	-72	0	4	18
C/C(=N/NC(=O)c1ccncc1)c1ccc(NC(=O)c2ccc(Cl)cc2Cl)cc1	-99	-73	2	-29	0	4	x
